# PostGolgi ctrl: inhibits growth of the yeast control strain. efflux-deficient yeast background strain, growth absorbance A615, 16 h. inhibition, % at 10 µM. 5% of 98,000 active
# PostGolgi yeast: growth inhibition of a yeast mutant, post-Golgi transport screen. post-Golgi transport phenotypic cell assay. inhibition, % at 10 µM. 0.9% of 98,000 active. AID 739;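 also: yeast cells grown in 1536-well plates; yeast grown about 18 h at 30C before absorbance read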
# Rev-RRE block: disrupts HIV-1 Rev binding to RRE RNA; 0.79% of 97,000 active; AID 704; P05866; Rev peptide-RRE RNA binding, FRET; inhibition, % at 8 µM;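 active = inhibition above the screen-wide mean plus 3 SD, cut at about 35% in these data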;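 also: 0% = median DMSO wells and 100% = median Neomycin B control wells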
#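 Test system – labelled RRE RNA duplex and labelled Rev peptide · Signal – fluorescein-to-Cy5 FRET, 480 nm excitation · Evaluation – % inhibition of FRET ratio versus controls · Benchmarks – DMSO low control, neomycin B high control · Incubation – 5 min RNA-compound premix plus 15 min binding step, 25 °C · Medium – HEPES pH 7.5 salt buffer with EDTA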
# EphB4 ephrin blk: antagonists of human EphB4-ephrin-B2 interaction | P54760 | EphB4 LBD / TNYL-RAW-Alexa532 peptide, fluorescence polarization | inhibition, % at 7 µM | 0.15% of 97,000 active | AID 720;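 active = inhibition above the screen-wide mean inhibition plus 3 SD, cut at about 15% in these data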;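 also: 0% = DMSO wells and 100% = excess unlabeled TNYL-RAW peptide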
# Target sequence (P54760 whole entry, looked up, the tested form may be a part): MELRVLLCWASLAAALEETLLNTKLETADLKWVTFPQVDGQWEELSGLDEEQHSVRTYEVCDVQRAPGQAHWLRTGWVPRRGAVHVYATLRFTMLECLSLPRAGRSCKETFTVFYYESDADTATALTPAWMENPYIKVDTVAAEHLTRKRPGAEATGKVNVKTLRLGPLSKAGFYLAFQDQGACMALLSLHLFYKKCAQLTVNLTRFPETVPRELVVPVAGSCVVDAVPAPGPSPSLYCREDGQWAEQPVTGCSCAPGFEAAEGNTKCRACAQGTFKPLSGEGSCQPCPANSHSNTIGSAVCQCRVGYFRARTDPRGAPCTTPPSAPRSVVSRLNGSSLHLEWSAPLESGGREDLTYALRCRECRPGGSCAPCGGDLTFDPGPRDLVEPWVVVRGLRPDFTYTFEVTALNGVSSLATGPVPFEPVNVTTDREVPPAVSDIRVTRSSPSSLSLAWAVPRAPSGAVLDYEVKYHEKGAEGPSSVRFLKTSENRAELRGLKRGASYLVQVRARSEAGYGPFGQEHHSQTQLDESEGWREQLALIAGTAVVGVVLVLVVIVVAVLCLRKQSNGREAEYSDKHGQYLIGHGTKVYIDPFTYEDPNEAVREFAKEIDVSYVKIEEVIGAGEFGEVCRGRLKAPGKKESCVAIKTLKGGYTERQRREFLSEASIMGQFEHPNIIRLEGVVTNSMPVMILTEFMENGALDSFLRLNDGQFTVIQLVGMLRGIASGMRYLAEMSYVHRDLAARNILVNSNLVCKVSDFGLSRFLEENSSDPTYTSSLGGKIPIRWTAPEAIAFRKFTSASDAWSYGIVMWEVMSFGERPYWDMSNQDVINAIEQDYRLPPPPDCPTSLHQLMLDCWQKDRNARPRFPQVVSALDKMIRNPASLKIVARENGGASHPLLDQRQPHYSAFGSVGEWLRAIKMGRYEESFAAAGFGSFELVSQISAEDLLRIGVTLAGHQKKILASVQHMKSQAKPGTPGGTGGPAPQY
# PLK1 kinase inh: inhibitors of human PLK1 kinase; AID 619; recombinant PLK1 kinase, TR-FRET peptide phosphorylation; inhibition, % at 10 µM; P53350; 0.53% of 97,000 active;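 active = inhibition of 50% or more in the single-concentration screen; inactive = inhibition below 50%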;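 also: 0% = DMSO max control and 100% = H-89 dihydrochloride min control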
# Plk1 PBD FP: inhibitors of human Plk1 polo box domain binding | P53350 | Plk1 PBD phosphopeptide binding, fluorescence polarization | inhibition, %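 (tested at about 20 µM)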 | 0.13% of 97,000 active | AID 693; in the data active = inhibition above about 34%, passing the limit was not always enough
# PBD redox DR: redox cycling H2O2 generation counter-screen for Plk1 PBD; shares compounds with Plk1 PBD FP; 120 tested, under 10 active; EC50, µM; DTT; call rule not given here
# An asterisk follows results filed as active; / = no result shown. Compounds with a hit are over-represented: about 6.4% of the library has one in this group of screens. Rule as the data show it, unless noted: active = inhibition above about 30%; inactive = the rest.
SMILES,PostGolgi ctrl,PostGolgi yeast,Rev-RRE block,EphB4 ephrin blk,PLK1 kinase inh,Plk1 PBD FP,PBD redox DR
COC(=O)c1ccccc1NC1=C/C(=N\S(=O)(=O)c2cccs2)c2ccccc2C1=O,19.0,-4.3,3.2,-0.8,6.6,56.1*,>50
CC(=O)NCCn1c(SCc2cc(=O)n3cc(Cl)ccc3n2)nc2ccccc2c1=O,-1.0,-2.1,7.1,6.6,-6.6,2.5,/
Cc1csc2ncc(C(=O)NC(C)c3ccccc3)c(=O)n12 (centres undefined),6.5,2.8,2.3,-4.8,-7.5,4.9,/
Cc1[nH]n2c(=O)cc(-c3ccc([N+](=O)[O-])cc3)nc2c1-c1ccccc1,/,/,0.6,-3.7,-1.6,34.7*,>50
CNC(=O)CC(C(=O)O)c1ccc(OCC(C)C)cc1 (centres undefined),-4.6,13.5,-1.4,-3.4,-3.9,64.3*,>50
CCCCCOCC(O)CCC(=O)NN (centres undefined),2.4,-5.3,-0.8,-5.8,-2.9,13.6,/
CCOCCCNC(=O)CCCOc1ccccc1,10.0,10.8,3.9,3.2,-8.1,42.7*,>50
O=C(Nc1ccccn1)C1CCN(S(=O)(=O)c2cccc3nonc23)CC1,2.6,-5.2,0.2,4.1,-1.3,36.2*,>50
COc1ccc(N2C(=O)[C@@H]3Cc4ccccc4CN3C2=O)cc1,13.1,0.3,8.0,2.0,-4.9,9.6,/
Cc1ccc(S(=O)(=O)N2C(=O)C(c3ccccc3)SC2=Nc2ccccc2)cc1 (centres undefined),20.4,2.1,-3.6,4.7,-10.0,-6.6,/
COc1ccc([N+](=O)[O-])cc1NC(=S)NC(NC(=O)C(c1ccccc1)c1ccccc1)C(Cl)(Cl)Cl (centres undefined),6.2,-3.3,9.5,-11.0,-8.1,27.0,/
COCC(=O)N(C)c1nnc(-c2cnc(C)cn2)s1,12.0,4.8,6.6,0.8,-11.5,3.9,/
CCCCNC(=O)c1cc2c(-c3ccc(Cl)cc3)nn(C)c2s1,2.1,-2.0,-0.9,-8.9,-8.0,-0.4,/
CC(C)=CC(=O)NCCc1ccccc1,20.0,-18.9,2.6,-10.9,-4.7,51.4*,>50
C/C(=C\C(=O)Nc1cc(C)on1)c1ccccc1,-0.9,3.4,6.1,5.3,-8.2,39.9*,>50
CS(=O)(=O)N1CCCC(C(=O)NCCCN2CCc3ccccc3C2)C1 (centres undefined),-2.1,1.3,4.1,-4.7,-13.0,4.8,/
CCC(=O)Nc1ccccc1C(=O)NC1CCCCC1,6.5,-7.4,3.0,-1.9,-11.6,40.5*,>50
O=C(O)COc1ccc(Br)cc1/C=N/O,1.4,-2.3,3.8,-9.8,-1.1,44.5*,>50
CC1CCCN(c2ccc(/C=C(\C#N)c3nn(-c4ccccc4)c(N)c3C#N)cc2[N+](=O)[O-])C1 (centres undefined),-0.1,13.8,10.6,-3.8,-18.5,-11.9,/
CNC(=O)CC(C(=O)O)c1ccc(OC(C)C)cc1 (centres undefined),9.0,-4.1,-1.7,-4.8,-10.4,2.7,/
O=C1CC(N(Cc2ccco2)C(=O)Nc2ccc(F)cc2)C(=O)N1c1ccc(F)cc1 (centres undefined),6.9,-13.7,1.1,2.4,-13.9,-6.1,/
Cc1nc2cccc(C)n2c(=O)c1Cl,4.2,-8.4,3.3,1.0,2.9,42.5*,>50
CCOC(=O)C(C(=O)OCC)C(C)C#CCN1CCCCC1 (centres undefined),-6.6,0.6,-2.5,6.0,-16.6,-31.7,/
CC(C)OCCCNC(=O)c1ccc(NC(=O)C2CCCO2)cc1 (centres undefined),-3.4,1.1,0.6,-8.1,-7.2,34.9*,>50

# Screening results (PubChem)
